Results from PMC6172068 (Cancer Science, 2018).

Legend:
[1] = system: relapsed/refractory (R/R) acute myeloid leukemia (AML); test: Antileukemic activity; type: in vivo, Japanese patients
Summary of the method: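 Adults (≥18 years) with relapsed/refractory AML took an oral test compound once daily in escalating cohorts (20–300 mg/d). Cycle 0 was a single dose with 2-day observation, followed by 28-day cycles. Marrow aspirates or biopsies were taken at screening, Cycle 1 Day 28, Day 1 of later cycles and end of treatment. CR, CRp and CRi followed International Working Group criteria. The full analysis set was used.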

c-Kit = details: cited from earlier work
[2] = system: FLT3 receptors expressing FLT3-TKD D835 mutations; details: leukemic cells; cited from earlier work
[3] = 12-lead electrocardiogram QT interval; type: in vivo, Japanese patients
[4] = system: FLT3 receptors expressing F691 gatekeeper mutations; details: leukemic cells; cited from earlier work
[5] = FLT3 mutation-negative patients, Total (n = 11)
[6] = FLT3 mutation-positive patients, 20 mg (n = 1)
[7] = FLT3 mutation-positive patients, 40 mg (n = 1)
[8] = FLT3 mutation-positive patients, 80 mg (n = 1)
[9] = FLT3 mutation-positive patients, 200 mg (n = 2)
[10] = patients with mutated FLT3 (n = 5), 1 patient
[11] = patients with wild-type FLT3 (n = 11), 1 patient
[12] = one patient who received 20 mg/d

SMILES: CCc1nc(C(N)=O)c(Nc2ccc(N3CCC(N4CCN(C)CC4)CC3)c(OC)c2)nc1NC1CCOCC1 [gilteritinib]
- CR ([1]; All patients, 20 mg (n = 1)): 0 n (%, [95% CI])
- CRc (CR plus CRp plus CRi) ([1]; All patients, 20 mg (n = 1)): 1 (100 [2.5, 100]) n (%, [95% CI])
- CRi ([1]; All patients, 20 mg (n = 1)): 1 (100 [2.5, 100]) n (%, [95% CI])
- CRp ([1]; All patients, 20 mg (n = 1)): 0 n (%, [95% CI])
- ORR (CRc plus PR) ([1]; All patients, 20 mg (n = 1)): 1 (100 [2.5, 100]) n (%, [95% CI])
- PR ([1]; All patients, 20 mg (n = 1)): 0 n (%, [95% CI])
- CR ([1]; All patients, 40 mg (n = 3)): 0 n (%, [95% CI])
- CRc (CR plus CRp plus CRi) ([1]; All patients, 40 mg (n = 3)): 0 n (%, [95% CI])
- CRi ([1]; All patients, 40 mg (n = 3)): 0 n (%, [95% CI])
- CRp ([1]; All patients, 40 mg (n = 3)): 0 n (%, [95% CI])
- CR ([1]; All patients, 80 mg (n = 4)): 1 (25 [0.6, 80.6]) n (%, [95% CI])
- CRc (CR plus CRp plus CRi) ([1]; All patients, 80 mg (n = 4)): 1 (25 [0.6, 80.6]) n (%, [95% CI])
- CRi ([1]; All patients, 80 mg (n = 4)): 0 n (%, [95% CI])
- CRp ([1]; All patients, 80 mg (n = 4)): 0 n (%, [95% CI])
- ORR (CRc plus PR) ([1]; All patients, 80 mg (n = 4)): 2 (50 [6.8, 93.2]) n (%, [95% CI])
- PR ([1]; All patients, 80 mg (n = 4)): 1 (25 [0.6, 80.6]) n (%, [95% CI])
- CR ([1]; All patients, 120 mg (n = 2)): 0 n (%, [95% CI])
- CRc (CR plus CRp plus CRi) ([1]; All patients, 120 mg (n = 2)): 1 (50 [1.3, 98.7]) n (%, [95% CI])
- CRi ([1]; All patients, 120 mg (n = 2)): 1 (50 [1.3, 98.7]) n (%, [95% CI])
- CRp ([1]; All patients, 120 mg (n = 2)): 0 n (%, [95% CI])
- ORR (CRc plus PR) ([1]; All patients, 120 mg (n = 2)): 1 (50 [1.3, 98.7]) n (%, [95% CI])
- PR ([1]; All patients, 120 mg (n = 2)): 0 n (%, [95% CI])
- CR ([1]; All patients, 200 mg (n = 7)): 0 n (%, [95% CI])
- CRc (CR plus CRp plus CRi) ([1]; All patients, 200 mg (n = 7)): 4 (57.1 [18.4, 90.1]) n (%, [95% CI])
- CRi ([1]; All patients, 200 mg (n = 7)): 1 (14.3 [0.4, 57.9]) n (%, [95% CI])
- CRp ([1]; All patients, 200 mg (n = 7)): 3 (42.9 [9.9, 81.6]) n (%, [95% CI])
- ORR (CRc plus PR) ([1]; All patients, 200 mg (n = 7)): 4 (57.1 [18.4, 90.1]) n (%, [95% CI])
- PR ([1]; All patients, 200 mg (n = 7)): 0 n (%, [95% CI])
- CR ([1]; All patients, 300 mg (n = 2)): 0 n (%, [95% CI])
- CRc (CR plus CRp plus CRi) ([1]; All patients, 300 mg (n = 2)): 0 n (%, [95% CI])
- CRi ([1]; All patients, 300 mg (n = 2)): 0 n (%, [95% CI])
- CRp ([1]; All patients, 300 mg (n = 2)): 0 n (%, [95% CI])
- ORR (CRc plus PR) ([1]; All patients, 300 mg (n = 2)): 0 n (%, [95% CI])
- PR ([1]; All patients, 300 mg (n = 2)): 0 n (%, [95% CI])
- CRc ([1]; FAS, all doses, 7 of 19 patients, 95% CI: 16.3, 61.6): 36.8%
- ORR ([1]; FAS, all doses, n = 9/19, 95% CI: 24.4, 71.1): 47.4%
- Median duration of CRc ([1]; FAS, 95% CI: 28.0, 116.0): 86.5 days
- Median duration of remission ([1]; FAS, 95% CI: 28.0, 139.0): 113.5 days
- CR [1, 5]: 1 (9.1 [0.2, 41.3]) n (%, [95% CI])
- CRc (CR plus CRp plus CRi) [1, 5]: 3 (27.3 [6.0, 61.0]) n (%, [95% CI])
- CRi [1, 5]: 0 n (%, [95% CI])
- CRp [1, 5]: 2 (18.2 [2.3, 51.8]) n (%, [95% CI])
- ORR (CRc plus PR) [1, 5]: 4 (36.4 [10.9, 69.2]) n (%, [95% CI])
- PR [1, 5]: 1 (9.1 [0.2, 41.3]) n (%, [95% CI])
- CRc ([1]; FLT3 mutation-positive patients (n = 5), 95% CI: 14.7, 94.7): 60%
- ORR ([1]; FLT3 mutation-positive patients (n = 5), 95% CI: 28.4, 99.5): 80%
- CR [1, 6]: 0 n (%, [95% CI])
- CRc (CR plus CRp plus CRi) [1, 6]: 1 (100 [2.5, 100]) n (%, [95% CI])
- CRi [1, 6]: 1 (100 [2.5, 100]) n (%, [95% CI])
- CRp [1, 6]: 0 n (%, [95% CI])
- ORR (CRc plus PR) [1, 6]: 1 (100 [2.5, 100]) n (%, [95% CI])
- PR [1, 6]: 0 n (%, [95% CI])
- CR [1, 7]: 0 n (%, [95% CI])
- CRc (CR plus CRp plus CRi) [1, 7]: 0 n (%, [95% CI])
- CRi [1, 7]: 0 n (%, [95% CI])
- CRp [1, 7]: 0 n (%, [95% CI])
- ORR (CRc plus PR) [1, 7]: 0 n (%, [95% CI])
- PR [1, 7]: 0 n (%, [95% CI])
- CR [1, 8]: 0 n (%, [95% CI])
- CRc (CR plus CRp plus CRi) [1, 8]: 0 n (%, [95% CI])
- CRi [1, 8]: 0 n (%, [95% CI])
- CRp [1, 8]: 0 n (%, [95% CI])
- ORR (CRc plus PR) [1, 8]: 1 (100 [2.5, 100]) n (%, [95% CI])
- PR [1, 8]: 1 (100 [2.5, 100]) n (%, [95% CI])
- CR [1, 9]: 0 n (%, [95% CI])
- CRc (CR plus CRp plus CRi) [1, 9]: 2 (100 [15.8, 100]) n (%, [95% CI])
- CRi [1, 9]: 1 (50 [1.3, 98.7]) n (%, [95% CI])
- CRp [1, 9]: 1 (50 [1.3, 98.7]) n (%, [95% CI])
- ORR (CRc plus PR) [1, 9]: 2 (100 [15.8, 100]) n (%, [95% CI])
- PR [1, 9]: 0 n (%, [95% CI])
- Median duration of CRc ([1]; FLT3 mutation-positive patients, 95% CI: 30.0, 116.0): 63.0 days
- Median duration of remission ([1]; FLT3 mutation-positive patients, 95% CI: 30.0, not evaluable): 89.5 days
- CR with incomplete platelet recovery [1, 10]: 20%
- partial remission (PR) [1, 10]: 20%
- CR with incomplete hematologic recovery ([1]; patients with mutated FLT3 (n = 5), 2 patients): 40%
- CR [1, 11]: 9.1%
- PR [1, 11]: 9.1%
- CR with incomplete platelet recovery ([1]; patients with wild-type FLT3 (n = 11), 2 patients): 18.2%
- CRc ([1]; patients without FLT3 mutations (n = 11), 95% CI: 6.0, 61.0): 27.3%
- ORR ([1]; patients without FLT3 mutations (n = 11), 95% CI: 10.9, 69.2): 36.4%
- Median duration of CRc ([1]; patients without FLT3 mutations, 95% CI: 28.0, 111.0): 69.5 days
- Median duration of remission ([1]; patients without FLT3 mutations, 95% CI: 28.0, 127.0): 111.0 days
- inhibitory effect on c-Kit (c-Kit): minimal inhibitory effect
- inhibition of FLT3 receptors expressing FLT3-TKD D835 mutations [2]: strongly inhibited
- possible treatment-related prolongation of the QTcF interval ([3]; 1 patient, 40 mg/d dose cohort): 4.2%
- prolonged QT interval identified as an AE ([3]; 2 patients (20 mg/d and 40 mg/d)): 8.3%
- patients with maximum QTcF change of >30 ms ([3]; 5 of 22 evaluable patients): 22.7%
- patients with prolonged QT interval of >450 ms (QTcF) ([3]; 9 of 24 patients): 37.5%
- maximum postbaseline QTcF change from baseline [3, 12]: 65 ms
- mean maximum postbaseline QTcF [3, 12]: 486 ms
- inhibition of FLT3 receptors expressing F691 gatekeeper mutations [4]: weak inhibitor
